Rev-RRE block = HIV-1 Rev-RRE binding inhibitors, primary screen, biochemical, FRET, protein-RNA interaction; Rev peptide-RRE RNA binding; inhibition, % at 8 µM; 0.79% of 97,000 active; AID 704, 2007;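 active means inhibition above the screen-wide mean plus 3 SD, cut at about 35% in these data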;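 further: 0% = median DMSO wells and 100% = median Neomycin B control wells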
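Probe or stimulus: fluorescein-Rev peptide as binding partner; assay system: Cy5-tagged RRE RNA duplex with fluorescein-tagged Rev peptide; timing: 5 min compound–RNA preincubation, then 15 min with peptide, 25 °C; medium: HEPES pH 7.5 buffer with KCl, MgCl2, NaCl and EDTA; signal: fluorescein-to-Cy5 FRET, 480 nm excitation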
LYP inh 2 = PTPN22 phosphatase inhibitors, primary screen, biochemical, DiFMUP fluorescence, 2 µM; Tyrosine-protein phosphatase non-receptor type 22 (Homo sapiens), Q9Y2R2; recombinant LYP catalytic domain; inhibition, % at 2 µM; 0.21% of 96,000 active; AID 640, 2007;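 active means inhibition at 2 µM at or above a set limit, the screen mean plus 3 SD, cut at about 24% in these data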;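 further: 0% = DMSO with enzyme and 100% = enzyme fully blocked by orthovanadate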
LYP act = LYP phosphatase activators, primary screen, biochemical, DiFMUP fluorescence, 2 µM | Tyrosine-protein phosphatase non-receptor type 22 (Homo sapiens), Q9Y2R2 | recombinant LYP; 0 = plate median, 100 = signal doubled | activation, % at 2 µM | 0.11% of 96,000 active | AID 697, 2007;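 active means activation at 2 µM above a set limit, the mean plus 5 SD, cut at about 37% in these data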
FAK blocker = FAK kinase inhibitors, primary screen, biochemical; biochemical FAK kinase activity assay; inhibition, %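 (tested at 7 µM)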; AID 727, 2007; 0.84% of 97,000 active; Focal adhesion kinase 1 (Homo sapiens), Q05397; in the data active means inhibition above about 19%;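 further: 0% = DMSO and 100% = reference compound high control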
LYP act confirm = retest of PTPN22 activators, confirmation, biochemical, DiFMUP fluorescence, single concentration. 100 tested, under 10 active. Recombinant LYP, activation; zero set by plate's median compound well. shares compounds with LYP act. activation, % at 2 µM. AID 1031, 2008; call rule not given here
Starred values were filed as active, the others as inactive; . = not tested or not shown; [ ] = another dose, or the depositor's remark. Compounds with a hit are over-represented: about 1.8% of the library has one in this group of screens.

SMILES	Rev-RRE block	LYP inh 2	LYP act	FAK blocker	LYP act confirm
COc1nc2ccc(C)cc2cc1-c1noc(-c2ccccc2)n1	12	3	0	-9	.
Cc1cccc(NC(=O)c2ccc3ccccc3n2)c1C	19	-3	5	3	.
N#CC1(c2nc3ccccc3[nH]2)CC1c1ccc2c(c1)OCO2 (centres undefined)	3	-4	2	-8	.
CCOc1ccc(S(=O)(=O)N(CC(=O)O)c2ccc(C)cc2)cc1	2	-42	38*	-5	-12
CN(C)S(=O)(=O)N(CC(=O)Nc1ccccc1F)c1ccccc1	-4	-38	39*	1	-4
COc1cc(OC)cc(-c2cc3nc(C)c(CCC(=O)O)c(=O)n3[nH]2)c1	1	-53	49*	-5	-2
CCC(Cc1ccccc1)NC(=O)C1CCN(S(=O)(=O)c2c(C)noc2C)CC1 (centres undefined)	3	0	1	0	.
C=CCc1ccc(OCCCCN2CC(C)OC(C)C2)c(OC)c1 (centres undefined)	9	4	-3	-1	.
CCOC(=O)C1CCN(Cc2coc3c(Cl)cc(Cl)cc3c2=O)CC1	3	-39	39*	-4	-1
CC1(C)CC(=O)C2=C(C1)N(Cc1ccco1)C(=O)C2(O)C(F)(F)F (centres undefined)	-4	-41	37*	-2	3
Cc1cccc(C)c1OC(=O)CN(c1ccc(Cl)cc1)S(C)(=O)=O	14	.	.	-4	.
COc1ccc(C2C(C(C)=O)=C(C)N=c3s/c(=C\c4ccco4)c(=O)n32)c(OC)c1 (centres undefined)	11	-3	2	5	.
Cc1c2cc(O)c(=O)cc-2oc2cc(O)c(O)cc12	140*[fluorescence artefact?]	94*	-94	12	.
COC(=O)CCC(=O)Nc1cccc(C(=O)Nc2cccc(Cl)c2)c1	9	6	-2	4	.
COc1cc(OC)c(C2N(C)c3ccccc3N2C)cc1OC	3	-42	39*	2	6
CC1CCN(CCCNC(=O)c2ccc(CS(=O)(=O)Cc3ccccc3F)o2)CC1	-2	1	-4	-2	.
O=C(Nc1ccccc1)N(Cc1ccccc1)CC(O)C(F)(F)F (centres undefined)	-1	-45	50*	-4	9
Cc1nnc2sc(-c3ccc(NC(=O)c4ccc(-c5ccc(Cl)cc5Cl)o4)cc3)nn12	19	32*	-32	28*	.
O=c1c2c(nc3cc(-c4cccc(Cl)c4)[nH]n13)CCC2	3	-37	43*	-2	-5
CN1CCc2c(sc3c2C(=O)NC(c2cn(Cc4ccccc4)c4ccccc24)N3)C1 (centres undefined)	79*	10	-10	10	.
CS(=O)(=O)N(CC(=O)N/N=C/c1cccs1)c1cccc(Cl)c1Cl	2	-8	13	-7	.
COc1ccc(NC(C)=O)cc1NC(=O)CCn1c(=O)sc2ccccc21	5	-39	40*	0	3
Cn1c(Cc2cccc3ccccc23)nnc1SCC(=O)N1CCN(c2ccccc2)CC1	8	-4	7	-2	.
COc1cc(/C=c2\sc3nc(-c4ccncc4)nn3c2=O)ccc1OC(C)=O	9	3	-4	2	.
CCn1c(-c2ccc3ncccc3c2)n[nH]c1=S	3	-39	42*	2	3
SMILES	Rev-RRE block	LYP inh 2	LYP act	FAK blocker	LYP act confirm
CN(C)c1ccc(N=Cc2nc(-c3ccccc3)oc2O)cc1	69*[fluorescence artefact?]	16	-16	-4	.
CCOc1ccccc1-c1nc(-c2ccc(NC(=O)c3ccc(Br)o3)cc2)no1	4	-1	0	-1	.
O=C(CCCC(=O)N(CC(=O)NC1CCCC1)Cc1ccc(F)cc1)Nc1ccccn1	2	-41	38*	-1	-4
O=C(NCc1ccco1)Nc1cccs1	1	-42	37*	1	5
CCOC(=O)c1cnn(-c2nc(-c3ccc(F)cc3)cs2)c1C(F)(F)F	17	-34	40*	-4	-3
COC(=O)C(Cc1ccc(OC(=O)c2ccc(C)cc2)cc1)N1Cc2ccccc2C1=O (centres undefined)	6	-8	12	-10	.
NC(=S)Nc1ccc(Oc2ccc(NC(N)=S)cc2)cc1	3	12	-9	-7	.
O=C(Nc1ccc2c(c1)OCCO2)C1CCCN(S(=O)(=O)c2cccc3nsnc23)C1 (centres undefined)	7	-47	42*	1	-5
CCOc1cc(C(c2c(C)[nH][nH]c2=O)c2c(C)[nH][nH]c2=O)ccc1OCc1ccc([N+](=O)[O-])cc1	8	4	-2	-1	.
CSc1nc(-c2ccccc2)nn1C(=O)c1ccccc1	6	-48	52*	4	-2
COc1ccc(-n2cnc3cc(NCc4ccccn4)ccc32)cc1	-1	-38	42*	5	-4
CN(C)CCNc1ncnc2c1sc1nc(N3CCOCC3)c3c(c12)CC(C)(C)SC3	8	-54	49*	3	7
Cc1cc(-c2c(C)[nH]n(-c3ccc(Cl)cc3)c2=O)n[nH]1	-1	82*	-82	-3	.
Cc1ccccc1C(=O)NC(=S)NCC1CCCO1 (centres undefined)	-2	-35	39*	-8	1
CCc1ccc(OCc2nnc(NC(=O)c3cccs3)s2)cc1	2	-5	8	1	.
CCOC(=O)N1CCc2c(sc3c2C(=O)NC(c2ccccc2)N3)C1 (centres undefined)	6	7	-9	2	.
CCC(=O)NCc1cc(-c2nn(C)c(=O)c3ccccc23)ccc1C	8	3	-1	0	.
CC1(C)CC(=O)C2=C(C1)OC1=C(C(=O)CC(C)(C)C1)C2c1ccc(O)cc1O	94*[fluorescence artefact?]	6	-6	-1	.
CN1CCc2c(sc3c2C(=O)NC(c2ccco2)N3)C1 (centres undefined)	28	7	-4	13	.
CCc1c(C)sc(NC(=O)CC#N)c1C#N	37*	13	-15	7	.
COc1cccc(C(=O)N(C)c2nnc(-c3ccncc3)s2)c1	7	9	-8	1	.
COc1ccc(-c2nnn(CC(=O)N3CCOCC3)n2)cc1	4	-7	4	0	.
Cc1[nH]n(-c2ccccc2)c(=O)c1Sc1ccc(Cl)cc1	-2	11	-7	-1	.
COC(=O)c1[nH]c2cc(C)ccc2c1NC(=O)CN1CCN(c2ccccc2OC)CC1	0	1	-2	-2	.
CS/C(N)=N/N=C/c1ccc([N+](=O)[O-])cc1	2	11	-9	-10	.
CC(C)CNC(=S)NNC(=O)c1csc2ccccc12	-1	-43	37*	4	3
Cc1ccc(Cl)cc1NC(=O)c1cccc(OC(F)F)c1	6	-46	40*	2	7
Cc1ccc(NN2C(=O)C=C(c3ccc(Cl)cc3)C2=O)cc1	2	-4	6	0	.

Assay outcomes (PubChem)
